Several values for one entry are separate records, joined by “and”; a condition that tells them apart may be missing. Equal entries are not always repeated.
Assays:
[1] = Oral pharmacokinetic study in rats; type: in vivo; settings: SD, rat, plasma, 10 mg/kg
In short: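 SD rats received test compound at 10 mg kg−1 by oral gavage in 2% DMSO + 98% (0.5% MC). Venous blood was sampled at 0, 0.25, 0.5, 1, 2, 4, 6, 8 and 24 h. Plasma was separated by centrifugation, stored at −20 °C and assayed by LC/MS. Cmax, Tmax, t1/2 and AUC were then calculated.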

[2] = Plasma stability assay, rat plasma; type: in vitro ADME; settings: @45 min, 37 °C
In short: (§1)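 Rat or human plasma was spiked with test article from a 100 μg mL−1 stock and incubated at 37 °C with gentle agitation. Aliquots taken at 0, 15 and 45 min were quenched in methanol containing 1 μg mL−1 internal standard, then centrifuged and analysed by LC/MS. Percent remaining relative to 0 min was based on the analyte/internal standard peak-area ratio.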

CFPAC1 cells [3] = test: Cell migration assay; type: cell-based; settings: 10 μM, 24 h, 3 visual fields, control group 1221 ± 57 cells
[4] = Liver microsome stability assay, human; type: in vitro ADME; settings: @45 min, 37 °C, NADPH
In short: (§2)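 Rat or human liver microsomes (1 mg mL−1) were mixed with NADPH (from a 50 mM stock) and pre-warmed for 5 min at 37 °C. Reactions were started with test article from a 100 μg mL−1 stock and kept at 37 °C. Samples at 0, 15 and 45 min were quenched in methanol containing 1 μg mL−1 internal standard, then centrifuged and analysed by LC/MS. Disappearance was derived from the analyte/internal standard peak-area ratio.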

SGF stability assay = type: in vitro ADME; settings: @45 min, 37 °C, pH about 1.2
In short: (§3)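 Two media were used. SIF: pancreatin 0.68 g per 100 mL of 50 mM potassium phosphate, pH 7.4. SGF: pepsin 3.2 g per 1000 mL of water with 2.0 g NaCl and 7.0 mL concentrated HCl, pH about 1.2. Test article was added from a 100 μg mL−1 stock and incubated at 37 °C with gentle agitation. Samples at 0, 15 and 45 min were quenched in methanol with 1 μg mL−1 internal standard and analysed by LC/MS. Percent remaining relative to 0 min used the peak-area ratio.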

CFPAC1 cells [5] = test: Anti-proliferation assay; type: cell-based; settings: 6.25, 12.5, 25, 50 and 100 μM; 72 h; MTT
In short: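 CFPAC1 pancreatic cancer cells were seeded at 4000 cells per well and left to adhere for 24 h. They were then exposed for 72 h to medium alone or to test compound at 6.25, 12.5, 25, 50 or 100 μM. Viability was read by MTT. Growth inhibition (%) = [1 − (A/B)] × 100, where A is treated and B is untreated absorbance.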

CXCR2 = molecular target: T1, CXCR2 (Homo sapiens, UniProt P25025); test: CXCR2 antagonistic activity assay; type: cell-based
T1 sequence (P25025 1-360): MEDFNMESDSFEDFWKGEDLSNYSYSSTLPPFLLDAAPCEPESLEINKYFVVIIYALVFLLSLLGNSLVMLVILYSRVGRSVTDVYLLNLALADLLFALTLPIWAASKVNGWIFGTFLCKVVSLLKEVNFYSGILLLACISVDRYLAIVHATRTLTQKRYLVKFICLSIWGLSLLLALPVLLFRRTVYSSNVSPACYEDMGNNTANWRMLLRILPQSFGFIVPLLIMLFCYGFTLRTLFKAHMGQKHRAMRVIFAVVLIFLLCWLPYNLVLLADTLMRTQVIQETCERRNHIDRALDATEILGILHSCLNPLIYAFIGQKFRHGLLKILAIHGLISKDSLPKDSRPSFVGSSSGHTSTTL
In short: (§4)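 HEK293 cells stably co-expressing Gα16 with either CXCR1 or CXCR2 were seeded and grown for 24 h. They were loaded with 2 μmol L−1 Fluo-4 AM in HBSS (pH 7.4, with BSA and 250 μmol L−1 sulfinpyrazone) for 45 min at 37 °C, and excess dye was removed. Test compound was added for 10 min at room temperature before IL-8 injection. Calcium signal was read at ex 485/em 525 nm. IC50 came from nonlinear regression of log concentration–response curves; each experiment was run ≥3 times.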

CFPAC1 cells [6] = test: Wound healing assay; type: cell-based; settings: Homo sapiens, CFPAC-1, 48 h, read-out: migration inhibitory rate
In short: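 CFPAC1 cells were seeded at 5 × 10^5 per well in 6-well plates and grown to 90% confluence. The monolayer was scratched with a sterile pipette tip and rinsed three times with PBS. Cells were then exposed to 1‰ DMSO or 10 μM test compound. Wounds were photographed at 0, 24 and 48 h. Inhibition (%) = [1 − (0 h area − 24 h or 48 h area)/0 h area] × 100.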

[7] = Plasma stability assay, human plasma; type: in vitro ADME; settings: @45 min, 37 °C
In short: as §1

SIF stability assay = type: in vitro ADME; settings: @45 min, 37 °C, pH 7.4
In short: as §3

[8] = Liver microsome stability assay, rat; type: in vitro ADME; settings: @45 min, 37 °C, NADPH
In short: as §2

CXCR1 = molecular target: T2, CXCR1 (Homo sapiens, UniProt P25024); test: CXCR1 antagonistic activity assay; type: cell-based
T2 sequence (P25024 1-350): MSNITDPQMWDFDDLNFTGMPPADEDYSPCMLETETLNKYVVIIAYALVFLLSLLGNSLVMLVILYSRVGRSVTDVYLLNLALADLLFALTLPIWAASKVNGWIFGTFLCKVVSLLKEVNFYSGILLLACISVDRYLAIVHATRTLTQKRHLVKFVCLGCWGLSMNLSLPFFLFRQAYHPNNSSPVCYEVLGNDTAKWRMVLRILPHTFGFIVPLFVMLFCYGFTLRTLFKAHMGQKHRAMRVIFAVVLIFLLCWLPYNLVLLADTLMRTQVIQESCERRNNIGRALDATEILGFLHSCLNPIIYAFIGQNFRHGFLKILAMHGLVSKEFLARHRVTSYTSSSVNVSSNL
In short: as §4

Compound	Ratio = CXCR1 IC50/CXCR2 IC50 (selectivity for CXCR2 over CXCR1) (CXCR2)	IC50 (CXCR1) [µM]	IC50 (CXCR2) [µM]	other results
O=C(c1cccc(Nc2c(NC3C[C@@H]4CC[C@H]3C4)c(=O)c2=O)c1O)N1CCCC1 (stereo partly drawn) [2e, 3-(((1S,4R)-Bicyclo[2.2.1]heptan-2-yl)amino)-4-((2-hydroxy-3-(pyrrolidine-1-carbonyl)phenyl)amino)cyclobut-3-ene-1,2-dione]	60.4			AUC(0-inf) [1]: 8940 ± 3460 ng·h/mL; AUC(0-t) [1]: 8820 ± 3560 ng·h/mL; Cmax [1]: 2860 ± 94 ng/mL; MRT [1]: 3.43 ± 0.73 h; Tmax [1]: 0.33 ± 0.14 h; half-life [1]: 2.58 ± 0.74 h; k el [1]: 7.92e-05 s⁻¹; Remaining percentage, plasma stability, rat [2]: >99%; number of cells traversed into the lower chamber of the Transwell (CFPAC1 cells [3]): 727 ± 50 cells; Remaining percentage, liver microsome stability, human [4]: 27% and 27.4 ± 4.3%; Remaining percentage, SGF (SGF stability assay): >99%; inhibitory effect on the CFPAC1 cell line (survival rate) (CFPAC1 cells [5]): no inhibitory effect; inhibition at 10 µM (CFPAC1 cells [6]): 20.2%; Remaining percentage, plasma stability, human [7]: >99%; Remaining percentage, SIF (SIF stability assay): 92.2 ± 2.0%; Remaining percentage, liver microsome stability, rat [8]: 84% and 84.2 ± 3.4%
CN(C)C(=O)c1cccc(Nc2c(NC3C[C@H]4CC[C@]3(C)C4(C)C)c(=O)c2=O)c1O (stereo partly drawn) [1c, 3-((3,4-Dioxo-2-(((1R,4R)-1,7,7-trimethylbicyclo[2.2.1]heptan-2-yl)amino)cyclobut-1-en-1-yl)amino)-2-hydroxy-N,N-dimethylbenzamide]	6.5	35.6	5.5	
CN(C)C(=O)c1cccc(Nc2c(NC3C[C@H]4C[C@@H]3C3CCC[C@@H]34)c(=O)c2=O)c1O (stereo partly drawn) [1d, 2-Hydroxy-N,N-dimethyl-3-((2-(((4R,7R,7aR)-octahydro-1H-4,7-methanoinden-5-yl)amino)-3,4-dioxocyclobut-1-en-1-yl)amino)benzamide]	6.7	6.7	1	
CN(C)C(=O)c1cccc(Nc2c(NCC3C[C@H]4C=C[C@@H]3C4)c(=O)c2=O)c1O (stereo partly drawn) [1e, 3-((2-((((1S,4S)-Bicyclo[2.2.1]hept-5-en-2-yl)methyl)amino)-3,4-dioxocyclobut-1-en-1-yl)amino)-2-hydroxy-N,N-dimethylbenzamide]	11.8	30.8	2.6	
CN(C)C(=O)c1cccc(Nc2c(NC3C[C@H]4CC[C@@H](C3)N4C(=O)OC(C)(C)C)c(=O)c2=O)c1O (stereo partly drawn) [1b, Tert-butyl (1R,5S)-3-((2-((3-(dimethylcarbamoyl)-2-hydroxyphenyl)amino)-3,4-dioxocyclobut-1-en-1-yl)amino)-8-azabicyclo[3.2.1]octane-8-carboxylate]		> 100	> 100	
CN(C)C(=O)c1cccc(Nc2c(NC3C[C@@H]4CC[C@H]3C4)c(=O)c2=O)c1O (stereo partly drawn) [1a, 3-((2-(((1S,4R)-Bicyclo[2.2.1]heptan-2-yl)amino)-3,4-dioxocyclobut-1-en-1-yl)amino)-2-hydroxy-N,N-dimethylbenzamide]	113	7	0.062	
CN(C)C(=O)c1cccc(Nc2c(NCC3C[C@H]4CC[C@@H]3C4)c(=O)c2=O)c1O (stereo partly drawn) [1f, 3-((2-((((1R,4S)-Bicyclo[2.2.1]heptan-2-yl)methyl)amino)-3,4-dioxocyclobut-1-en-1-yl)amino)-2-hydroxy-N,N-dimethylbenzamide]	2.1	48.8	23.6	

Continued, in another order:

Ratio = CXCR1 IC50/CXCR2 IC50 (selectivity for CXCR2 over CXCR1) (CXCR2)	IC50 (CXCR1) [µM]	IC50 (CXCR2) [µM]	Compound	other results
17.5	10.3	0.59	O=C(c1cccc(Nc2c(NC3C[C@@H]4CC[C@H]3C4)c(=O)c2=O)c1O)N1CCCCC1 (stereo partly drawn) [2f, 3-(((1S,4R)-Bicyclo[2.2.1]heptan-2-yl)amino)-4-((2-hydroxy-3-(piperidine-1-carbonyl)phenyl)amino)cyclobut-3-ene-1,2-dione]	
70.7	6.5	0.092	CC(C)[S+]([O-])c1c(Cl)ccc(Nc2c(NC3C[C@@H]4CC[C@H]3C4)c(=O)c2=O)c1O (stereo partly drawn) [2d, 3-(((1S,4R)-Bicyclo[2.2.1]heptan-2-yl)amino)-4-((4-chloro-2-hydroxy-3-(isopropylsulfinyl)phenyl)amino)cyclobut-3-ene-1,2-dione]	
22.7	86.1	3.8	Cc1ccc(Nc2c(NC3C[C@@H]4CC[C@H]3C4)c(=O)c2=O)c(O)c1 (stereo partly drawn) [2a, 3-(((1S,4R)-Bicyclo[2.2.1]heptan-2-yl)amino)-4-((2-hydroxy-4-methylphenyl)amino)cyclobut-3-ene-1,2-dione]	
13.3	5.6	0.42	CC(C)(C)OC(=O)N1CCN(C(=O)c2cccc(Nc3c(NC4C[C@@H]5CC[C@H]4C5)c(=O)c3=O)c2O)CC1 (stereo partly drawn) [2g, Tert-butyl 4-(3-((2-(((1S,4R)-bicyclo[2.2.1]heptan-2-yl)amino)-3,4-dioxocyclobut-1-en-1-yl)amino)-2-hydroxybenzoyl)piperazine-1-carboxylate]	
>188.7	> 100	0.53	Cl.O=C(c1cccc(Nc2c(NC3C[C@@H]4CC[C@H]3C4)c(=O)c2=O)c1O)N1CCNCC1 (stereo partly drawn) [2h, 3-(((1S,4R)-Bicyclo[2.2.1]heptan-2-yl)amino)-4-((2-hydroxy-3-(piperazine-1-carbonyl)phenyl)amino)cyclobut-3-ene-1,2-dione hydrochloride]	
94.9	42.7	0.45	N#Cc1ccc(Nc2c(NC3C[C@@H]4CC[C@H]3C4)c(=O)c2=O)c(O)c1 (stereo partly drawn) [2b, 4-((2-(((1S,4R)-Bicyclo[2.2.1]heptan-2-yl)amino)-3,4-dioxocyclobut-1-en-1-yl)amino)-3-hydroxybenzonitrile]	
103.3	12.4	0.12	CC(C)S(=O)(=O)c1c(Cl)ccc(Nc2c(NC3C[C@@H]4CC[C@H]3C4)c(=O)c2=O)c1O (stereo partly drawn) [2c, 3-(((1S,4R)-Bicyclo[2.2.1]heptan-2-yl)amino)-4-((4-chloro-2-hydroxy-3-(isopropylsulfonyl)phenyl)amino)cyclobut-3-ene-1,2-dione]	

Reference: PMC9078949 (RSC Advances, 2018)
